# Source: ChEMBL document CHEMBL1154676, “Synthetic mRNA splicing modulator compounds with in vivo antitumor activity” (J Med Chem, 2009)
# What was measured:
# KM12 = test: Growth inhibition of human KM12 cells by sulforhodamine B assay; assay type: functional
# [1] = Cytotoxicity against human BT-12 cells after 72 hrs by XTT assay; assay type: functional, cell-based; settings: BT-12, 72 h
# Outline: (§1)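 Cells grown at 37 °C, 5% CO2; HFF in DMEM with 10% FBS, PrEC in prostate epithelial growth medium. Adherent lines seeded overnight, suspension lines same day; compounds diluted from DMSO stocks into media at various final concentrations, 72 h exposure. XTT reagent added 4 h, absorbance 490 nm (reference 690 nm). Growth as % of vehicle; IC50 from sigmoidal dose-response fit; mean ± SEM, three independent experiments.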
# MDA-MB-468 = test: Growth inhibition of human MDA-MB-468 cells by sulforhodamine B assay; assay type: functional
# 786-0 = test: Growth inhibition of human 786-0 cells by sulforhodamine B assay; assay type: functional
# [2] = Cytotoxicity against human Rh30 cells after 72 hrs by XTT assay; assay type: functional, cell-based; settings: SJRH30, 72 h; outline: as §1
# MDA-MB-231 = test: Growth inhibition of human MDA-MB-231 cells by sulforhodamine B assay; assay type: functional
# DU-145 = test: Growth inhibition of human DU145 cells by sulforhodamine B assay; assay type: functional
# [3] = Growth inhibition of human […] cells by sulforhodamine B assay; assay type: functional
# Mus musculus [4] = test: Toxicity in NOD/SCID mouse assessed as alanine aminotransferase level at 5 to 50 mg/kg, […] for 5 days; assay type: organism-based; design: dose 5-50 mg/kg, route oral; settings: in vivo, po, 120 h
# [5] = Growth inhibition of human MDA-MB-436 cells by sulforhodamine B assay; assay type: functional
# Mus musculus [6] = test: Toxicity in NOD/SCID mouse assessed as complete blood counts level at 5 to 50 mg/kg, […] for 5 days; assay type: organism-based; design: dose 5-50 mg/kg; settings: in vivo, po, 120 h
# Mus musculus [7] = test: Toxicity in NOD/SCID mouse assessed as sodium level at 5 to 50 mg/kg, […] for 5 days; assay type: organism-based; design: dose 5-50 mg/kg; settings: in vivo, po, 120 h
# [8] = Antitumor activity against human JeKo1 cells transplanted in NOD/SCID mouse assessed as tumor volume treated iv for 5 days relative to control; assay type: functional, JeKo-1
# Outline: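 Female NOD/SCID mice bearing JeKo-1 tumors transplanted day 1; IV dosing from day 4, daily for five days, at 5, 10, 25 or 50 mg/kg in 3.0% DMSO/6.5% Tween 80/5% glucose, 4 per group. Volume = (length × width²)/2, measured thrice weekly; T/C = median treated tumor volume ÷ median control volume.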
# Mus musculus [9] = test: Toxicity in NOD/SCID mouse assessed as anemia at 5 to 50 mg/kg, iv and po for 5 days; assay type: organism-based; design: dose 5-50 mg/kg, route oral; settings: in vivo, 120 h
# PC-3 = test: Growth inhibition of human PC3 cells by sulforhodamine B assay; assay type: functional
# HOP-92 = test: Growth inhibition of human HOP92 cells by sulforhodamine B assay; assay type: functional
# Mus musculus [10] = test: Toxicity in NOD/SCID mouse assessed as total bilirubin level at 5 to 50 mg/kg, iv and po for 5 days; assay type: organism-based; design: dose 5-50 mg/kg, route oral; settings: in vivo, 120 h
# SK-MEL-5 = test: Growth inhibition of human SK-MEL-5 cells by sulforhodamine B assay; assay type: functional
# Malme-3M = test: Growth inhibition of human MALME-3M cells by sulforhodamine B assay; assay type: functional
# T47D = test: Growth inhibition of human T47D cells by sulforhodamine B assay; assay type: functional
# SNB-75 = test: Growth inhibition of human SNB75 cells by sulforhodamine B assay; assay type: functional
# PANC-1 = test: Cytotoxicity against human PANC1 cells after 72 hrs by XTT assay; assay type: functional, cell-based; settings: PANC-1, 72 h; outline: as §1
# SR = test: Growth inhibition of human SR cells by sulforhodamine B assay; assay type: functional
# JVM-2 = test: Cytotoxicity against human JVM2 cells after 72 hrs by XTT assay; assay type: functional, cell-based; settings: JVM-2, 72 h; outline: as §1
# SNB-19 = test: Growth inhibition of human SNB19 cells by sulforhodamine B assay; assay type: functional
# TK-10 = test: Growth inhibition of human TK10 cells by sulforhodamine B assay; assay type: functional
# U-251 = test: Growth inhibition of human U251 cells by sulforhodamine B assay; assay type: functional
# HL-60(TB) = test: Growth inhibition of human HL-60(TB) cells by sulforhodamine B assay; assay type: functional
# HCC 2998 = test: Growth inhibition of human HCC2998 cells by sulforhodamine B assay; assay type: functional
# M14 = test: Growth inhibition of human M14 cells by sulforhodamine B assay; assay type: functional
# CAKI-1 = test: Growth inhibition of human Caki1 cells by sulforhodamine B assay; assay type: functional
# [11] = Growth inhibition of human Hs 578T cells by sulforhodamine B assay; assay type: functional
# UACC-257 = test: Growth inhibition of human UACC257 cells by sulforhodamine B assay; assay type: functional
# Mus musculus [12] = test: Toxicity in NOD/SCID mouse assessed as leukopenia at 5 to 50 mg/kg, […] for 5 days; assay type: organism-based; design: dose 5-50 mg/kg; settings: in vivo, po, 120 h
# ACHN = test: Growth inhibition of human ACHN cells by sulforhodamine B assay; assay type: functional
# Mus musculus [13] = test: Toxicity in NOD/SCID mouse assessed as phosphorus level at 5 to 50 mg/kg, iv and po for 5 days; assay type: organism-based; design: dose 5-50 mg/kg, route oral; settings: in vivo, 120 h
# SK-MEL-28 = test: Cytotoxicity against human SK-MEL-28 cells after 72 hrs by XTT assay; assay type: functional, cell-based; settings: SK-MEL-28, 72 h; outline: as §1
# [14] = read-out: Log10GI50 (converted)
# [15] = read-out: Log10LC50 (converted)
smiles,measurement,setting,value
CC(/C=C/[C@@H]1C[C@]2(CO2)CC(C)(C)O1)=C\C[C@H]1CC[C@@H](NC(=O)/C=C\[C@H](C)OC(=O)C(C)C)CC1,GI50,KM12; [14],0.309 µM
same,CC50,KM12; [15],> 100 µM
same,TGI,KM12; read-out: Log10TGI (converted),> 100 µM
same,IC50,[1],2.79 µM
same,GI50,MDA-MB-468; [14],0.741 µM
same,CC50,MDA-MB-468; [15],> 100 µM
same,TGI,MDA-MB-468; read-out: Log10TGI (converted),39.8 µM
same,GI50,786-0; [14],2.63 µM
same,CC50,786-0; [15],> 100 µM
same,TGI,786-0; read-out: Log10TGI (converted),> 100 µM
same,IC50,[2],0.69 µM
same,GI50,MDA-MB-231; [14],0.955 µM
same,CC50,MDA-MB-231; [15],> 100 µM
same,TGI,MDA-MB-231; read-out: Log10TGI (converted),> 100 µM
same,GI50,DU-145; [14],0.55 µM
same,CC50,DU-145; [15],> 100 µM
same,TGI,DU-145; read-out: Log10TGI (converted),> 100 µM
same,GI50,[3]; [14],0.427 µM
same,CC50,[3]; [15],> 100 µM
same,TGI,[3]; read-out: Log10TGI (converted),4.68 µM
same,Activity,Mus musculus [4],Non-toxic
same,GI50,[5]; [14],0.229 µM
same,CC50,[5]; [15],> 100 µM
same,TGI,[5]; read-out: Log10TGI (converted),16.2 µM
same,Activity,Mus musculus [6],Non-toxic
same,Activity,Mus musculus [7],Non-toxic
same,T/C,[8],<=42%
same,Activity,Mus musculus [9],Non-toxic
same,GI50,PC-3; [14],0.479 µM
same,CC50,PC-3; [15],> 100 µM
same,TGI,PC-3; read-out: Log10TGI (converted),38 µM
same,GI50,HOP-92; [14],0.575 µM
same,CC50,HOP-92; [15],> 100 µM
same,TGI,HOP-92; read-out: Log10TGI (converted),> 100 µM
same,Activity,Mus musculus [10],Non-toxic
same,GI50,SK-MEL-5; [14],0.316 µM
same,CC50,SK-MEL-5; [15],10.2 µM
same,TGI,SK-MEL-5; read-out: Log10TGI (converted),1.95 µM
same,GI50,Malme-3M; [14],1.38 µM
same,CC50,Malme-3M; [15],> 100 µM
same,TGI,Malme-3M; read-out: Log10TGI (converted),61.7 µM
same,GI50,T47D; [14],0.389 µM
same,CC50,T47D; [15],> 100 µM
same,TGI,T47D; read-out: Log10TGI (converted),14.5 µM
same,GI50,SNB-75; [14],5.37 µM
same,CC50,SNB-75; [15],> 100 µM
same,TGI,SNB-75; read-out: Log10TGI (converted),> 100 µM
same,IC50,PANC-1,3.87 µM
same,GI50,SR; [14],0.0589 µM
same,CC50,SR; [15],> 100 µM
same,TGI,SR; read-out: Log10TGI (converted),0.447 µM
same,IC50,JVM-2,0.19 µM
same,GI50,SNB-19; [14],2 µM
same,CC50,SNB-19; [15],> 100 µM
same,TGI,SNB-19; read-out: Log10TGI (converted),> 100 µM
same,GI50,TK-10; [14],0.457 µM
same,CC50,TK-10; [15],> 100 µM
same,TGI,TK-10; read-out: Log10TGI (converted),7.94 µM
same,GI50,U-251; [14],0.363 µM
same,CC50,U-251; [15],> 100 µM
same,TGI,U-251; read-out: Log10TGI (converted),> 100 µM
same,GI50,HL-60(TB); [14],0.129 µM
same,CC50,HL-60(TB); [15],74.1 µM
same,TGI,HL-60(TB); read-out: Log10TGI (converted),0.525 µM
same,GI50,HCC 2998; [14],3.47 µM
same,CC50,HCC 2998; [15],> 100 µM
same,TGI,HCC 2998; read-out: Log10TGI (converted),> 100 µM
same,GI50,M14; [14],0.229 µM
same,CC50,M14; [15],> 100 µM
same,TGI,M14; read-out: Log10TGI (converted),13.8 µM
same,GI50,CAKI-1; [14],0.302 µM
same,CC50,CAKI-1; [15],> 100 µM
same,TGI,CAKI-1; read-out: Log10TGI (converted),2.14 µM
same,GI50,[11]; [14],0.309 µM
same,CC50,[11]; [15],> 100 µM
same,TGI,[11]; read-out: Log10TGI (converted),45.7 µM
same,GI50,UACC-257; [14],3.63 µM
same,CC50,UACC-257; [15],> 100 µM
same,TGI,UACC-257; read-out: Log10TGI (converted),45.7 µM
same,Activity,Mus musculus [12],Non-toxic
same,GI50,ACHN; [14],0.537 µM
same,CC50,ACHN; [15],> 100 µM
same,TGI,ACHN; read-out: Log10TGI (converted),75.9 µM
same,Activity,Mus musculus [13],Non-toxic
same,IC50,SK-MEL-28,0.55 µM
